Assay outcomes: PubChem, Sanford-Burnham Center for Chemical Genomics
Apaf1 activ: human Apaf-1 activation | AID 489031 | activity change, negative = activation, % at 20 µM | hit rate 0.31% among 330,000 | Apaf-1 apoptosome caspase-3 activation, DEVD-Rh110 fluorescence; hits give low values | O14727;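 active = activity change at or below -40% at 20 µM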
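Assay system – biochemical Apaf-1 apoptosome reconstitution · Medium – 20 mM HEPES buffer, pH 7.5, containing CHAPS and BSA · Incubation – 30 min preincubation, 50 min reaction, room temperature · Measured by – Caspase-3-released Rh110 fluorescence, 540 nm emission, 480 nm excitation · Read-out – Caspase-3 cleavage activity downstream of Apaf-1 activation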
Rh110 interf act: counter-screen for Apaf-1 activators: fluorescence interference; Rh110 fluorescence interference, quenched caspase reaction, Ex480/Em540; fluorescence interference (activity change), % at 20 µM, hits read low; shares compounds with Apaf1 activ; 980 tested, under 10 active;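 active = mean activity change at or below -40% when tested at 20 µM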
Apaf-1 act conf2: Apaf-1 (human) activation, single-dose confirmed; AID 504617; reconstituted apoptosome caspase-3 activity, DEVD-Rh110 fluorescence; hits give low values; activity change, negative = activation, % at 20 µM; hit rate 5% among 980; shares compounds with Apaf1 activ;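 active = mean activity change at or below -40%, meaning activation of 40% or more, at 20 µM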
Apaf1 act interf: shows fluorescence interference in the Apaf-1 activator assay format; shares compounds with Apaf1 activ; fluorescence interference counterscreen; EC50, µM; 55 tested, under 10 active; call rule not given here
Starred values were filed as active, the others as inactive; · = no result given. These entries were drawn from the full list.

SMILES | Apaf1 activ | Rh110 interf act | Apaf-1 act conf2 | others
CC(=O)N(C1=C(Cl)C(=O)c2ccccc2C1=O)C1CCCCC1 | 85 | · | ·
C#CCOCCOCCOCCNc1nc(N2CCN(C(=O)[C@H](CCCCN)n3cc([C@@H](N)CO)nn3)CC2)nc(N2CCN(C(=O)[C@H](Cc3cc4ccccc4[nH]3)n3cc([C@@H](N)Cc4ccc(O)cc4)nn3)CC2)n1 | 55 | · | ·
COc1ccc(C(CCN2CCCCC2)c2c(OC)cc(OC)c3c(-c4ccccc4)cc(=O)oc23)cc1 (stereo not given) | 55 | · | ·
COc1ccc(Cn2c(SCc3ccccc3C)nc3cc(OC)c(OC)cc3c2=N)cc1 | 70 | · | ·
COc1ccc(C(=O)Nc2ccc(C(=O)c3ccccc3)cc2)cc1 | -385* | -2 | 2
C#CCOCCOCCOCCNc1nc(N2CCN(C(=O)CCCCCCCCCCNC(=O)Cn3cc(CCCCCN)nn3)CC2)nc(N2CCN(C(=O)CCCCCCCCCCNC(=O)[C@H]([C@@H](C)CC)n3cc(CCCCCN)nn3)CC2)n1 | 74 | · | ·
CCOc1ccc(C(=O)/C=C/Nc2ccc(S(=O)(=O)N=C(N)N)cc2)cc1 | -160* | 1 | -74* | Apaf1 act interf=>100
COc1ccc2nc3cc(Cl)ccc3c(Nc3cc(CN4CCCC4)c(O)c(CN4CCCC4)c3)c2n1 | 62 | · | ·
CCOc1ccc(NC(=O)CN(C)S(=O)(=O)c2ccc(-c3ccc(=O)[nH]n3)s2)cc1 | -86* | 12 | 17
Oc1cccc2c(NC(=S)Nc3ccc(OC(F)F)cc3)cccc12 | 65 | · | ·
O=C(NCCCO)C(=O)NCc1ccncc1 | -63* | -80* | 10
N[C@@H](Cc1cc(I)c(Oc2ccc(O)c(I)c2)c(I)c1)C(=O)O | 4 | · | ·
c1ccc2c(C[C@@H]3CNCCN3CC3CCCCC3)cccc2c1 | 44 | · | ·
CCOC(=O)C1CCCN(C2=C(NS(=O)(=O)c3ccc(Br)cc3)C(=O)c3ccccc3C2=O)C1 (stereo not given) | 67 | · | · | Apaf1 act interf=>100
CCN(CCCNC(=O)CCn1c(=O)[nH]c2ccccc2c1=O)c1ccccc1 | -505* | -1 | 13
COCC(C)N1C(=O)Cc2c1nc(N)c1c(N)nc(N3CCN(c4ccccc4F)CC3)c(C#N)c21 (stereo not given) | 97 | · | ·
COc1ccccc1NS(=O)(=O)c1cccc(C(=O)N2CCN(C/C=C/c3ccccc3)CC2)c1 | 46 | · | ·
COc1ccc(NC(=O)CSc2nc3c(c(-c4cccs4)c2C#N)CN(C)CC3)cc1OC | 67 | · | ·
COc1cc(/C=C2/C(=O)N(c3ccccc3)N=C2C)ccc1OS(=O)(=O)c1ccccc1 | 95 | · | ·
N=c1n(CC(=O)c2ccc(Br)s2)c2ccccc2n1Cc1ccccc1 | 42 | · | ·
CCOc1ccc(-c2nnc(-c3ccncc3)o2)cc1 | -421* | 5 | 11
COc1cc([N+](=O)[O-])ccc1NC(=O)CN1CCc2cc(OC)c(OC)cc2C1 | 44 | · | ·
Cc1ccc(NC(=O)CSc2nc3ccccc3c(=O)n2CCCN2CCCCC2)cc1C | 55 | · | ·
CC(=O)N(C)c1ccc(N=Cc2cc3c(cc2[N+](=O)[O-])OCO3)cc1 | 65 | · | ·
O=C(CSc1c[nH]c2ccccc12)N1CCOCC1 | -42* | 19 | 14
SMILES | Apaf1 activ | Rh110 interf act | Apaf-1 act conf2 | others
O=C1Nc2ccccc2N(O)N1c1cc(-c2cccc(Cl)c2)no1 | -88* | -9 | 14
O=c1[nH]c(Nc2ccccn2)cc2ccccc12 | 91 | · | ·
CCC(CC)c1nnc(NC(=O)CN2C(=O)c3ccccc3C2=O)s1 | 87 | · | ·
COc1ccc(S(=O)(=O)Nc2ccc(S(=O)(=O)N3CCOCC3)cc2)cc1 | -64* | -6 | 8
N#Cc1c(NCCO)nc(NCc2ccccc2)c2c1CCN(Cc1ccccc1)C2 | 60 | · | ·
C/C(=C\C(=S)Nc1ccccc1)Nc1cccc2ccccc12 | 97 | · | ·
COc1ccccc1C(CNC(=O)c1ccc(S(=O)(=O)NCc2ccco2)cc1)N(C)C (stereo not given) | -53* | 12 | 6
CC1(C)CC(=O)C(C=Nc2ccc(O)c(N=CC3=C(O)CC(C)(C)CC3=O)c2)=C(O)C1 | 47 | · | ·
COC(=O)C1=C(C)N(Cc2ccccc2)C(=NCc2ccc(OC)cc2)N[C@H]1c1ccccc1 | 51 | · | ·
COc1cc(NC(=O)CN2C(=O)NC3(CCOc4ccccc43)C2=O)cc(OC)c1 (stereo not given) | 59 | · | ·
Cc1cccc(C)c1NC(=O)CSCC(=O)c1ccc(O)c(O)c1 | -161* | 13 | 13
CN1/C(=C\C(=O)COC(=O)c2ccc([N+](=O)[O-])o2)C(C)(C)c2ccccc21 | 56 | · | ·
COc1ccc(NC(=O)NNc2cc(N3CCOCC3)nc(N3CCOCC3)n2)cc1 | 52 | · | ·
O=C1C=C(O)c2cccc(O)c2C1=O | 44 | · | ·
CS(=O)(=O)NN1C(=O)c2ccccc2NC1c1ccccc1O (stereo not given) | -64* | 0 | 0
O=CNn1cnc2c(oc3nc(-c4ccccc4)cc(-c4ccco4)c32)c1=O | -116* | 8 | -5
C#CCOCCOCCOCCNc1nc(N2CCN(C(=O)CCCCCCCCCCNC(=O)[C@H]([C@@H](C)CC)n3cc(CCCCCN)nn3)CC2)nc(N2CCN(C(=O)CCCCCCCCCCNC(=O)[C@H]([C@@H](C)CC)n3cc(CCCCN=C(N)N)nn3)CC2)n1 | 71 | · | ·
Cc1cc2cc(CNC(=S)Nc3ccc(OC(F)(F)F)cc3)ccc2n1C | 59 | · | ·
Cc1nc(C(=O)NNC(=O)Nc2ccccc2)cs1 | 57 | · | ·
COC(=O)C1=C(C)N(Cc2ccccc2)C(=NCCc2c[nH]c3ccccc23)N[C@H]1c1ccccc1 | 69 | · | ·
C#CCOCCOCCOCCNc1nc(N2CCN(C(=O)CCCCCCCCCCNC(=O)[C@H](CCCCN)n3cc(C)nn3)CC2)nc(N2CCN(C(=O)CCCCCCCCCCNC(=O)[C@H](CCCN=C(N)N)n3cc(C[C@@H](C)CC)nn3)CC2)n1 | 75 | · | ·
COc1ccc(Br)cc1CNc1ccc(O)cc1 | 95 | · | ·
C/C(=N\NC(=O)CNc1cccc2ccccc12)c1ccccc1 | 83 | · | ·
Cc1nnc(N/N=C/c2cccc(OCc3ccc(Cl)c(Cl)c3)c2)n1N | 77 | · | ·
CCOC(=O)N1CCC(NC(=O)CN2C(=O)CSc3ncccc32)CC1 | 63 | · | ·
SMILES | Apaf1 activ | Rh110 interf act | Apaf-1 act conf2 | others
CCCN(C(=O)COC(=O)C12CCC(=O)N1c1ccccc1S2)c1c(N)n(Cc2ccccc2)c(=O)[nH]c1=O (stereo not given) | -50* | 4 | 14
Nc1ccc(N2CCOCC2)c2nonc12 | 84 | · | ·
CC(C)N(C(=O)[C@H]1C[C@H](CC(=O)NCCC2=CCCCC2)C(=O)N2CCc3c([nH]c4ccc(Cl)cc34)[C@]12C)C(C)C | 44 | · | ·
FC(F)(F)C1=Nc2cccc3cccc(c23)N1 | 66 | · | ·
C[C@H](CCC(=O)NCC(=O)O)[C@H]1CC[C@H]2[C@@H]3[C@H](O)C[C@@H]4C[C@H](O)CC[C@]4(C)[C@H]3C[C@H](O)[C@]12C | -9 | · | ·
CCC1CCCCN1C(=O)COc1ccc(N(C)S(=O)(=O)c2ccc(C)cc2)cc1 (stereo not given) | 51 | · | ·
CSc1nc(NC(C)(C)C)nc(Oc2ccc(=O)n(C)n2)n1 | -55* | 6 | 2
CCCN1CCN(C(=S)Nc2ccccc2C(F)(F)F)CC1 | -81* | 3 | 13
CC(=O)OCCCNc1cc(SCc2ccco2)c2nonc2c1[N+](=O)[O-] | 74 | · | ·
CC1(C)CC2CC(C)(CN2C(=O)c2cccs2)C1 (stereo not given) | -95* | 6 | 13
COc1ccc(C2CC(=O)N3CN(c4ccc(C)c(Cl)c4)CSC3=C2C#N)cc1 (stereo not given) | 47 | · | ·
CCCCCc1ccc(OCCC[n+]2ccccc2)c(CCCCC)c1 | 66 | · | ·
Cc1ccccc1C(=O)c1cccn1CC(=O)NCc1ccc(Cl)cc1 | -92* | 7 | 16
